13 substances from article PMC5492419 (ACS Central Science, 2017) can be followed below.

For one experiment, the system named is human plasma HDLs. Put plainly: Pre-beta HDL ELISA after incubating human plasma with peptide. It counts as biochemical. To be noted: ELISA screen. An outline of the steps: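 Peptides were incubated with human plasma in vitro for 1 h. Pre-beta HDL was then quantified by ELISA and reported as the concentration of pre-beta HDL generated, as mean ± SD.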
Background: An ELISA detects its analyte on a solid surface through an enzyme-linked reagent.

Experiment [1] relates to mouse macrophage J774 cells. It counts as cell-based. To be noted: 0.3 mg/mL peptide in human plasma, 2% apoB-depleted plasma, 4 h. An outline of the steps: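 Mouse macrophage J774 cells were incubated 4 h with 2% apoB-depleted plasma samples. The plasma was human plasma pre-treated with peptide at 0.3 mg/mL (~270 μM cyclic peptide), with a concentration range for one peptide. Efflux was expressed relative to vehicle-treated plasma, set as 0% efflux. Samples were run in quadruplicate and reported as mean ± SD. Peptide alone as acceptor was also tested against vehicle.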

The next experiment relates to human plasma HDL. Put plainly: Human plasma remodeling, Western blot for human apoA-I. It counts as biochemical. The following applies: Western blot, 0.4, 0.2, 0.1 mg/mL. An outline of the steps:
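Lipid-poor pre-beta HDL was then detected by Western blotting for human apoA-I. The positive control was a control peptide at 0.1 mg/mL, and the negative control was 10% sucrose.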
On the technique in general: Immunoblotting shows a protein as a band on a membrane.

Turning to wMeLwReMeQeR [peptide 27], in the experiment with human plasma HDLs, the “HDL remodeling activity (pre-beta HDL formation), in words” value (“HDL remodeling activity” below) was “greatly diminished compared to 21”.
In the case of wWwReQeR [compound 25], in the experiment with human plasma HDLs, the “HDL remodeling activity” value is “less active than peptide 21”.
As to pyLwKsKsK [compound 37], the “HDL remodeling activity” value in the experiment with human plasma HDLs was “promoted HDL remodeling”.
On to wLwErQrE [compound 30], for which the “cholesterol efflux, in words” value in experiment [1] is “dramatically reduced compared to that of 21”. The “HDL remodeling activity” value in the experiment on human plasma HDLs is on record as “dramatically reduced compared to 21”.
On to wHLwReQeR [compound 23], for which the “HDL remodeling activity” value with human plasma HDLs is on record as “less active than peptide 21”.
As for wNAwReQeR [compound 26], the “HDL remodeling activity” value in the experiment on human plasma HDLs is reported as “less active than peptide 21”.
Still for that read-out and setting: next, wLWReQeR [compound 28]: “reduced”; wLwREQeR [compound 29]: “reduced”.
Ac-wLwSeQsO-NH2 [compound 82]: the “cholesterol efflux, in words” value in experiment [1] is recorded as “failed to remodel plasma HDL or promote cholesterol efflux”. The “plasma HDL remodeling, in words” value with human plasma HDL is “failed to remodel plasma HDL”.
In the case of wAOwReQeR [compound 24], in the experiment with human plasma HDLs, the “HDL remodeling activity” value is recorded as “less active than peptide 21”.
With WlWrEqEr [compound 22], the “HDL remodeling activity” value with human plasma HDLs is “nearly identical”.
For c[wL^MewSeQ^MesO] [compound 83], the “cholesterol efflux, in words” value in experiment [1] is “greatly diminished”. Besides, in the experiment with human plasma HDL, the “plasma HDL remodeling, in words” value is reported as “greatly diminished”.
Regarding wLwReQeO [compound 18], the “HDL remodeling activity” value in the experiment with human plasma HDLs is “essentially inactive”.
